High-throughput results as filed in PubChem BioAssay.
TAAR1 agonist – human TAAR1 agonists, primary screen, Fluo-8 calcium fluorescence, CHO RD-HGA16 cells; activation, % at 3 µM; vehicle wells 0%, saturating PEA agonist 100%; 360,000 compounds, 0.99% hits; Trace amine-associated receptor 1 (Homo sapiens), Q96RJ0; AID 624467, 2012;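 active = activation above the mean activation of all test compounds in the run plus 3 SD, cut at about 38% in these data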
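Benchmarks: low control DMSO, high control PEA (EC100); System: CHO RD-HGA16 cells carrying human TAAR1 plus Gα16; Detection: Fluo-8 fluorescence, 5 s baseline then 140 s kinetic read; Schedule: 17-24 h plating, Fluo-8 75 min 37 °C, 30 min RT; Read-out basis: % activation from peak over basal fluorescence ratio, DMSO-to-PEA scaled.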
m5-HT2A agonist – mouse Htr2a agonists via beta-arrestin recruitment, primary screen, cell-based, luminescence | 5-hydroxytryptamine receptor 2A (Mus musculus), P35363 | CHO-K1 mHTR2A beta-arrestin complementation; percent of 30 µM serotonin response | activation, % at 7.6 µM | 360,000 compounds, 0.66% hits;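 active = activation above a run cutoff, the mean activation of all tested compounds plus 3 SD, cut at about 14% in these data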;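 also: 0% = plate median of compound wells and 100% = 30 µM serotonin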
Target sequence (P35363 whole entry, looked up): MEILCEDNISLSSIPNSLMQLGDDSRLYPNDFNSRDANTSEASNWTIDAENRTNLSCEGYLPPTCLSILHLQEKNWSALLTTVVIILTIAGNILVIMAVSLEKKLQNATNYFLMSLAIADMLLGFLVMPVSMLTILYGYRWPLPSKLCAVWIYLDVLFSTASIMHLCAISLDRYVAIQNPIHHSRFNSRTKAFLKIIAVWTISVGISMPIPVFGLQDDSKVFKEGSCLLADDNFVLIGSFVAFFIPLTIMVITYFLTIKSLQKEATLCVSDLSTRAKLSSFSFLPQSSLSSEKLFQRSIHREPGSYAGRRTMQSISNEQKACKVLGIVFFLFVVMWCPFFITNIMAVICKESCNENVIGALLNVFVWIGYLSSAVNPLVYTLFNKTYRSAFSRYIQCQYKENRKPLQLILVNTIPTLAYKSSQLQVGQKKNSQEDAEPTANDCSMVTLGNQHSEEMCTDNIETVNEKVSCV
MC4R antag cAMP – MC4R antagonists of cAMP signaling, primary screen, cell-based, TR-FRET, antagonist arm of biased-ligand search; Melanocortin receptor 4 (Homo sapiens), P32245; MC4R-expressing cells, MTII-stimulated cAMP, LANCE TR-FRET; inhibition, % at 6.5 µM; 360,000 compounds, 0.48% hits; AID 540295, 2011;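 active = inhibition above its plate's cutoff, the mean of tested wells on that plate plus 3 SD, cut at about 29% in these data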;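 also: 0% = Melanotan II alone and 100% = Melanotan II plus saturating MCL0020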
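Material: human MC4R-expressing U2OS cells. Probe or stimulus: Melanotan II challenge. Dosing: 6.5 µM single dose. Times: 30-min compound, 1-h challenge, 1-h detection, room temperature. Technique: TR-FRET with Eu-cAMP and labeled anti-cAMP, 671 nm. Replication: singlicate.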
TAAR1 antagonist – human TAAR1 antagonists, primary screen, Fluo-8 calcium fluorescence, CHO RD-HGA16 cells; antagonist; inhibition, % at 3 µM; Trace amine-associated receptor 1 (Homo sapiens), Q96RJ0; AID 624466, 2012; 360,000 compounds, 1.5% hits;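 active = inhibition above a per-plate cutoff, the mean inhibition of test compounds on that plate plus 3 SD, cut at about 49% in these data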;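 also: 0% = DMSO plus EC80 beta-PEA response and 100% = DMSO alone without agonist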
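System: RD-HGA16 CHO cells with stable hTAAR1 and Gα16 | Probe or stimulus: EC80 β-phenethylamine stimulus | Dosing: 3 µM, single point | Times: Dye loading 75 min at 37 °C, then 30 min room temperature | Measured by: Fluo-8 calcium-sensitive fluorescence | Read-out basis: % inhibition of agonist calcium response | Replicates: n of 1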
B2AR ag – beta2AR agonists driving receptor internalization, primary screen, cell-based, FAP fluorogen, flow cytometry | Beta-2 adrenergic receptor (Homo sapiens), P07550 | Am2.2-beta2AR cells | response, % (test concentration not listed) | 340,000 compounds, 0.43% hits;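 active = response above a set limit, near 3 SD of response in nonfluorescent compounds, cut at about 42% in these data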
MC4R barr agon – MC4R agonists recruiting beta-arrestin, primary screen, cell-based, luminescence, agonist arm of biased-ligand search. Melanocortin receptor 4 (Homo sapiens), P32245. U2OS MC4R beta-arrestin complementation; percent of melanotan II response, DMSO zero. activation, % at 8.9 µM. 360,000 compounds, 0.98% hits. AID 540308, 2011;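 active = activation above a per-plate cutoff, the mean activation of sample wells on that plate plus 3 SD, cut at about 8% in these data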
OPRM1 ag – OPRM1 agonists via beta-arrestin recruitment, confirmation, counter-screen for mouse HTR2A agonist project, cell-based, luminescence, single concentration. shares compounds with m5-HT2A agonist. U2OS OPRM1 beta-arrestin PathHunter; DMSO 0%, DAMGO 9.3 µM 100%. activation, % at 9.3 µM. 2,300 compounds, 5.3% hits;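 active = mean activation above the mean of DMSO-only wells plus 3 SD, cut at about 0.5% in these data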
m5-HT2A ag conf – mouse HTR2A agonists, beta-arrestin recruitment, confirmation, cell-based, luminescence, CHO-K1 PathHunter, triplicate. shares compounds with m5-HT2A agonist. DMSO 0%, 30 µM serotonin 100%. activation, % at 7.6 µM. 2,300 compounds, 19% hits. AID 624381, 2012;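 active = mean activation across triplicates above the hit threshold derived in the original primary screen, cut at about 15% in these data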
* = called active by the depositor; x = no result shown. Most compounds without a hit are left out; they make up all but 4.3% or so of the library.

SMILES	TAAR1 agonist	m5-HT2A agonist	MC4R antag cAMP	TAAR1 antagonist	B2AR ag	MC4R barr agon	OPRM1 ag	m5-HT2A ag conf
O=C1O/C(=C/c2ccccc2)c2ccccc21	-0.3	-2.1	-4.9	-3.1	-6.5	0.4	x	x
c1ccc(Cc2nnc(Sc3ccccc3)c3ccccc23)cc1	4.4	26.2*	24.6	-6.9	11.2	-0.9	-0.4	8.8
CN(CC(=O)Nc1cccc(F)c1)C(=O)CN1C(=O)NC2(CCCCC2)C1=O	1.4	-2.7	-8.3	-13.0	-0.7	1.7	x	x
O=c1[nH]c(C2CCN(S(=O)(=O)c3ccc(F)cc3)CC2)nc2c1nnn2Cc1ccc2c(c1)OCCO2	-1.2	15.3*	9.6	-44.8	5.7	2.8	-0.6	-3.8
COc1ccc(CN2CCN(C(=O)c3ccco3)CC2)cc1	23.8	25.3*	-5.8	-4.8	6.6	-0.3	-0.6	102.6*
CC1CC(C)CN(C(=O)c2nn(C)c3c2CS(=O)(=O)c2ccccc2-3)C1 (centres undefined)	8.5	-1.4	2.7	3.5	-2.4	1.4	x	x
COc1cc(C#Cc2ccc3cc(CCO)oc(=O)c3c2)cc(OC)c1	11.8	16.6*	-11.7	0.2	25.6	0.4	-0.2	-1.8
CCOc1ccc(CNC(=O)CS(=O)(=O)Cc2nc(-c3ccc(OC)cc3)oc2C)cc1	8.7	19.6*	14.3	0.9	-7.7	6.5	-0.3	0.0
O=C(CNC(=O)c1ccccc1F)OCCCOC(=O)CNC(=O)c1ccccc1F	0.6	15.2*	10.2	15.8	2.4	-1.8	-0.2	1.6
COc1ccc(C2=CC(c3sccc3C)n3nnnc3N2)cc1 (centres undefined)	8.1	15.0*	1.6	21.1	-1.6	-0.2	0.1	2.1
Cc1ccccc1OCC(=O)Nn1c(COc2ccccc2)nc2ccccc2c1=O	9.1	7.3	0.7	38.1	-0.7	-0.1	x	x
Cc1cccc(OCc2nnc(SCc3nc4ccccc4c(=O)[nH]3)o2)c1	5.2	-0.9	7.0	-6.6	-1.8	1.7	x	x
CCCc1c(-c2ccc(F)cc2)ncn1CCc1ccccc1OC	16.2	16.5*	x	40.0	x	x	0.8*	-9.3
O=C(c1ccco1)N1CCN(CC2CC3C=CC2C3)CC1 (centres undefined)	-2.3	21.1*	-1.9	4.2	1.1	-1.3	-0.6	75.9*
O=C(C[n+]1ccccc1)N/N=C/c1ccc(F)cc1	2.2	1.6	10.7	-13.8	-1.5	-2.3	x	x
CCCCNC(=O)c1ccc2nc(CC)c(N(CC)CCN(C)C)n2c1	-0.3	-3.3	-0.6	-17.0	x	-1.1	x	x
CCNC(=O)C1(C)CCN(C(=O)c2c(F)cccc2F)C1 (centres undefined)	0.0	-3.2	-3.9	-8.0	x	-0.3	x	x
COc1cc(CN2CCN(c3ncccn3)CC2)cc(OC)c1	2.8	20.7*	4.7	-5.2	6.0	-0.4	-0.5	121.1*
CC(C)C[C@H]1CN=C(N(C)C)N1CCCCc1ccccc1	14.4	19.7*	-0.2	-2.8	-2.4	1.5	-0.5	-3.4
CC(=O)Nc1cccc(NC(=O)CSc2n[nH]c(-c3ccccc3)n2)c1	3.4	-3.2	7.7	6.0	-7.2	1.4	x	x
CCc1ccc([C@@H]2CC=C(C(=O)O)[C@H](c3ccc(C)cc3)N2S(=O)(=O)c2ccc(C)cc2)cc1	3.2	1.9	6.9	39.1	4.6	-0.3	x	x
O=C(Nc1cccc2nsnc12)c1ccc(-c2cccc(Cl)c2)o1	-0.1	15.7*	10.8	11.6	1.3	1.8	-0.1	-0.1
O=C(Nc1nccs1)c1c(O)c2c([nH]c1=O)CCCC2	6.3	-2.4	7.1	-7.8	-16.5	-1.9	x	x
COc1ccccc1CNC(=O)c1n[nH]c2ccccc12	0.2	19.0*	4.0	-6.0	1.5	-1.5	-0.3	2.2
O=C(CCc1nc(-c2ccccc2)no1)NCCc1ccccc1	x	-5.7	2.3	x	-0.6	-0.1	x	x
SMILES	TAAR1 agonist	m5-HT2A agonist	MC4R antag cAMP	TAAR1 antagonist	B2AR ag	MC4R barr agon	OPRM1 ag	m5-HT2A ag conf
COc1ccc(COCC(O)CN2CCc3ccccc3C2)cc1OC (centres undefined)	13.9	21.4*	9.2	-23.1	-7.4	-2.7	-0.1	4.2
O=C(Nc1ccccc1O)c1c(O)c2c([nH]c1=O)CCCC2	3.0	15.0*	3.7	7.9	9.0	8.1	0.8*	5.3
Cc1nc2sc3c(NCc4ccco4)ncnc3c2c2c1COC(C)(C)C2	-0.1	-3.4	-7.0	-17.4	-15.7	-0.2	x	x
Cc1cc(NS(=O)(=O)c2ccc(NC(=S)NC(=O)c3cccc(S(=O)(=O)N(C)C)c3)cc2)no1	-0.5	15.5*	7.1	-14.1	-1.2	-2.5	-0.7	-4.1
CC12CC3CC(C)(C1)CC(C(O)CN1CCOCC1)(C3)C2 (centres undefined)	4.3	16.0*	7.3	-18.8	-2.6	-0.1	-0.6	3.4
c1cnc(N2CCN(Cc3ccc4c(c3)OCO4)CC2)nc1	0.0	41.7*	6.3	-18.6	-4.6	-0.2	-0.1	169.0*
CN(CC(=O)Nc1ccc(F)cc1)C(=O)CN1C(=O)NC2(CCCC2)C1=O	0.3	19.9*	-9.3	-22.7	3.5	0.8	-0.6	-4.4
Cn1c(N)c(C(=O)Nc2c(Cl)cccc2Cl)sc1=S	2.6	20.4*	7.8	-14.2	-8.1	0.3	0.0	1.0
Cc1ccc(S(=O)(=O)NC(CCCNC(=O)OCc2ccccc2)C(=O)O)cc1 (centres undefined)	2.2	x	x	-26.5	x	x	x	x
N#C/C(=C/c1ccco1)C(N)=S	0.7	1.2	-3.9	5.3	0.6	-0.9	x	x
c1ccc(Sc2ncnc3ccccc23)cc1	3.9	7.3	-5.1	-18.6	11.4	-0.5	x	x
